Test results taken from ChEMBL document CHEMBL3414569, “Amino acid modified xanthone derivatives: novel, highly promising membrane-active antimicrobials for multidrug-resistant Gram-positive bacterial infections” (J Med Chem, 2015).
Values after ≈ are worked out from the molar mass of the structure shown. Active and inactive are the calls of the source.

What was measured:
[1] = system: Lipid bilayer; test: Induction of vesicle leakage in DOPE/DOPG large unilamellar vesicles assessed as calcein release at 1/16 compound to lipid ratio by fluorescence assay; type: functional
Summary of the method: (§1)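 100 nm LUVs (DOPE/DOPG 75/25 or DOPC) made by film hydration in 80 mM calcein, 50 mM HEPES, 100 mM NaCl, 0.3 mM EDTA, pH 7.4. Then 7 freeze–thaw cycles, 15 extrusions and Sephadex G-50 clean-up. Compound added from DMF (<0.2%) at 50 μM final phospholipid. Fluorescence read at ex 490/em 520 nm for 30 min; 0.1% Triton X-100 set 100% lysis; three independent experiments.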

[2] = system: Mus musculus; test: Toxicity in C57BL6 mouse eye assessed as induction of toxicity related clinical signs at 3 mg/ml applied topically 5 times/day for 4 days; type: organism-based; conditions: in vivo, topical_or_ocular, 96 h
Summary of the method: (§2)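 Three healthy wild-type C57BL6 mice (6−8 weeks) per treatment received 0.5, 1 or 3 mg/mL compound in 10 mM PBS. Applied topically to the eye 5 times/day for 4 days. Corneal clarity checked daily through day 4 by slit-lamp biomicroscopy; histological sections also inspected.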

[3] = Induction of hemolysis in New Zealand white rabbit RBC after 1 hr; type: cell-based, Oryctolagus cuniculus, Erythrocyte; conditions: New Zealand white, red blood cells (RBC)
Summary of the method: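 Fresh red blood cells isolated from New Zealand white rabbits. Lysis measured over a compound concentration series; HC50 taken as the concentration lysing 50% of RBCs.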

[4] = Selectivity index, ratio of HC50 for induction of hemolysis in New Zealand white rabbit RBC to MIC for Staphylococcus aureus DM21455
[5] = system: Staphylococcus aureus; test: Antimicrobial activity against teicoplanin intermediate resistant Staphylococcus aureus isolates by broth macrodilution method; type: functional
[6] = system: Enterococcus; test: Antimicrobial activity against vancomycin-sensitive Enterococcus isolates by broth macrodilution method; type: functional
[7] = system: Staphylococcus aureus; test: Antimicrobial activity against methicillin resistant Staphylococcus aureus DM21455 in absence of 4% BSA by broth macrodilution method; type: functional
Summary of the method: (§3)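 Broth macrodilution MIC in Mueller Hinton broth following CLSI guidelines. Inoculum was prepared by direct colony suspension from an 18−20 h tryptic soy agar plate.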

[8] = system: Staphylococcus aureus; test: Antimicrobial activity against methicillin resistant Staphylococcus aureus DM21455 in presence of 4% BSA by broth macrodilution method; type: functional
Summary of the method: (§4)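 MIC by CLSI broth macrodilution in Mueller Hinton broth, with BSA added to the bacterial suspension at a final 4% w/v. Inoculum was made by direct colony suspension from an 18−20 h tryptic soy agar plate.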

[9] = system: Enterococcus; test: Antimicrobial activity against vancomycin-resistant Enterococcus isolates by broth macrodilution method; type: functional
[10] = system: Lipid bilayer; test: Binding affinity to DOPC large unilamellar vesicles by 1D 1H NMR spectroscopy
Summary of the method: (§5)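 Liposomes prepared as for the leakage LUVs: 30 mM DOPE/DOPG (75:25) or 30 mM DOPC. 1D 1H spectra of 1 mM compound recorded in water and in each liposome type at 600 MHz, 25 °C.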

[11] = system: Mus musculus; test: Toxicity in C57BL6 mouse eye assessed as inflammatory response at 3 mg/ml applied topically 5 times/day for 4 days by slit lamp biomicroscopy; type: organism-based; conditions: in vivo, topical_or_ocular, 96 h; summary of the method: as §2
[12] = system: Staphylococcus aureus; test: Antimicrobial activity against Staphylococcus aureus ATCC 29213 in absence of 4% BSA by broth macrodilution method; type: functional; summary of the method: as §3
[13] = system: Staphylococcus aureus; test: Bactericidal activity against methicillin resistant Staphylococcus aureus DM21455 assessed as induction of bacterial killing at 2 times MIC after 30 mins by cell counting based time kill assay; type: functional
Summary of the method: (§6)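 Time-kill at 35 °C with colonies taken from an 18−20 h tryptic soy agar plate and suspended in CA-MHB at 10^5−10^6 CFU/mL, then drug added. Aliquots taken at set times were diluted 10-fold serially in D/E neutralization broth, spread on tryptic soy agar, incubated 48−72 h at 35 °C, and colonies counted. Strains: MRSA DM21455, vanA and vanB VRE.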

[14] = system: Streptococcus; test: Antimicrobial activity against Streptococcus isolates by broth macrodilution method; type: functional
[15] = system: Staphylococcus aureus; test: Antimicrobial activity against methicillin resistant Staphylococcus aureus DM21455 by broth macrodilution method; type: functional; summary of the method: as §3
[16] = system: Staphylococcus aureus; test: Antimicrobial activity against methicillin resistant Staphylococcus aureus DM09809R by broth macrodilution method; type: functional; summary of the method: as §3
[17] = system: Staphylococcus aureus; test: Antimicrobial activity against Staphylococcus aureus ATCC 29213 at 0.5 times MIC measured after 17 passages by multistep passage drug resistance selection study relative to wild type Staphylococcus aureus ATCC 29213 before passage; type: functional
Summary of the method: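 Multipassage selection in S. aureus ATCC29213 across an eight-concentration dilution series. Growth was read after 20−22 h. Bacteria growing at 0.5 × MIC were repassaged into a fresh series, 17 passages in total. Resistance was defined as a more than 4-fold rise over the initial MIC.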

[18] = Selectivity index, ratio of HC50 for induction of hemolysis in New Zealand white rabbit RBC to MIC for Staphylococcus aureus DM09809R
[19] = system: Lipid bilayer; test: Induction of vesicle leakage in DOPC large unilamellar vesicles assessed as calcein release at 1/16 compound to lipid ratio by fluorescence assay; type: functional; summary of the method: as §1
[20] = system: Staphylococcus aureus; test: Antimicrobial activity against methicillin sensitive Staphylococcus aureus isolates by broth macrodilution method; type: functional
[21] = system: Staphylococcus aureus; test: Antimicrobial activity against Staphylococcus aureus ATCC 29213 in presence of 4% BSA by broth macrodilution method; type: functional; summary of the method: as §4
[22] = system: Staphylococcus aureus; test: Antimicrobial activity against methicillin resistant Staphylococcus aureus isolates by broth macrodilution method; type: functional
[23] = system: Mus musculus; test: Toxicity in C57BL6 mouse eye assessed as effect on corneal clarity at 3 mg/ml applied topically 5 times/day for 4 days by slit lamp biomicroscopy; type: organism-based, Cornea; conditions: in vivo, topical_or_ocular, 96 h; summary of the method: as §2
[24] = system: Staphylococcus aureus; test: Antimicrobial activity against vancomycin-intermediate sensitive Staphylococcus aureus isolates by broth macrodilution method; type: functional
[25] = system: Staphylococcus aureus; test: Antimicrobial activity against Staphylococcus aureus ATCC 29213 by broth macrodilution method; type: functional; summary of the method: as §3
[26] = system: Staphylococcus aureus; test: Antimicrobial activity against epidemic methicillin resistant Staphylococcus aureus isolates by broth macrodilution method; type: functional
[27] = system: Staphylococcus aureus; test: Antimicrobial activity against Staphylococcus aureus ATCC 29213 infected in mouse cornea infection model assessed as reduction in viable bacterial count at 0.3% solution applied topically 5 times/day dosed 1 day after infection relative to control; type: functional
Summary of the method: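 Mouse cornea given three superficial 1 mm scratches on one eye under ketamine/xylazine, then 10 μL of S. aureus ATCC 29213 suspension (1 × 10^8 CFU/mL in USP phosphate buffer) applied topically. Treated topically 5 times/day from day 1 postinfection; PBS negative control; 4 mice/group killed on days 1, 2 and 3. Corneas homogenized in 0.9% NaCl with 0.25% BSA, plated in duplicate on TSA (48 h, 35 °C); log10 CFU/cornea.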

[28] = system: Lipid bilayer; test: Binding affinity to DOPE/DOPG large unilamellar vesicles by 1D 1H NMR spectroscopy; summary of the method: as §5
[29] = Retention time of the compound; type: physicochemical
Summary of the method: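 Reverse-phase HPLC of 20 μL injections of a 10 μg/mL sample at 1 mL/min. Gradient: 5−55% ACN over 5 min, then 55−95% over 15 min.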

[30] = system: Mus musculus; test: Toxicity in C57BL6 mouse eye assessed as effect on wound closure at 3 mg/ml applied topically 5 times/day for 4 days by slit lamp biomicroscopy; type: organism-based; conditions: in vivo, topical_or_ocular, 96 h
[31] = Selectivity index, ratio of HC50 for induction of hemolysis in New Zealand white rabbit RBC to MIC for Bacillus cereus ATCC 11778
[32] = system: Listeria monocytogenes; test: Antimicrobial activity against Listeria monocytogenes isolates by broth macrodilution method; type: functional
[33] = system: Bacillus cereus; test: Antimicrobial activity against Bacillus cereus ATCC 11778 by broth macrodilution method; type: functional
Summary of the method: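 CLSI broth macrodilution in Mueller Hinton broth. Inoculum was made by direct colony suspension from colonies on an 18−20 h tryptic soy agar plate. The value is the MIC.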

[34] = system: Staphylococcus aureus; test: Antimicrobial activity against Staphylococcus aureus DM4001 by broth macrodilution method; type: functional; summary of the method: as §3
[35] = system: Staphylococcus epidermidis; test: Antimicrobial activity against Staphylococcus epidermidis isolates by broth macrodilution method; type: functional
[36] = system: Staphylococcus aureus; test: Bactericidal activity against methicillin resistant Staphylococcus aureus DM21455 assessed as induction of bacterial killing at 1 times MIC after 1 hr by cell counting based time kill assay; type: functional; summary of the method: as §6
[37] = system: Corynebacterium jeikeium; test: Antimicrobial activity against Corynebacterium jeikeium isolates by broth macrodilution method; type: functional
[38] = system: Staphylococcus aureus; test: Antimicrobial activity against multidrug resistant Staphylococcus aureus isolates by broth macrodilution method; type: functional
[39] = Selectivity index, ratio of HC50 for induction of hemolysis in New Zealand white rabbit RBC to MIC for Staphylococcus aureus DM4001
[40] = system: Lipid bilayer; test: Induction of vesicle leakage in DOPC large unilamellar vesicles assessed as calcein release at 1/64 compound to lipid ratio by fluorescence assay
[41] = system: Lipid bilayer; test: Induction of vesicle leakage in DOPE/DOPG large unilamellar vesicles assessed as calcein release at 1/32 compound to lipid ratio by fluorescence assay; type: functional; summary of the method: as §1
[42] = system: Lipid bilayer; test: Induction of vesicle leakage in DOPE/DOPG large unilamellar vesicles assessed as calcein release at 1/64 compound to lipid ratio by fluorescence assay; type: functional; summary of the method: as §1

Row | Structure (SMILES) | Activity [1] [%] | Activity [2] | HC50 at 1 h [3] [µg/mL] | Selectivity Index [4] | MIC [5] [µg/mL] | MIC [6] [µg/mL] | MIC [7] [µg/mL] | MIC [8] [µg/mL] | MIC [9] [µg/mL] | Activity [11] | MIC [12] [µg/mL] | MIC [14] [µg/mL] | MIC [15] [µg/mL] | MIC [16] [µg/mL] | Activity [17] | Selectivity Index [18] | Activity [19] [%] | MIC [20] [µg/mL] | MIC [21] [µg/mL] | MIC [22] [µg/mL] | other results
1 | COC(=O)[C@H](CCCNC(=N)N)NC(=O)COc1cc2oc3cc(OCC(=O)N[C@@H](CCCNC(=N)N)C(=O)OC)c(OC)c(CC=C(C)C)c3c(=O)c2c(O)c1CC=C(C)C | 68 | Non-toxic | 232 | 77 | 2 (≈ 2.31 µM) | 2 (≈ 2.31 µM) | 3.12 (≈ 3.6 µM) | 6.25 | 2 (≈ 2.31 µM) | Non-toxic | 1.56 (≈ 1.8 µM) | 4 (≈ 4.61 µM) | 3 (≈ 3.46 µM) | 3 (≈ 3.46 µM) | Active | 77 | 32 | 2 (≈ 2.31 µM) | 3.12 | 2 (≈ 2.31 µM) | Activity [10]: inactive; Activity [13]: 99.9%; Activity [23]: Non-toxic; MIC [24]: 4 µg/mL (≈ 4.61 µM); MIC [25]: 3 µg/mL (≈ 3.46 µM); MIC [26]: 2 µg/mL (≈ 2.31 µM); inhibition (INH) [27]: 99.7%; Activity [28]: Active; Retention_time [29]: 7.96 min; Activity [30]: Non-toxic; Selectivity Index [31]: 77; MIC [32]: 4 µg/mL (≈ 4.61 µM); MIC [33]: 2 µg/mL (≈ 2.31 µM); MIC [34]: 2 µg/mL (≈ 2.31 µM); MIC [35]: 2 µg/mL (≈ 2.31 µM); Activity [36]: 99.9%; MIC [37]: 4 µg/mL (≈ 4.61 µM); MIC [38]: 2 µg/mL (≈ 2.31 µM); Selectivity Index [39]: 77
2 | COC(=O)C(CCCNC(=N)N)NC(=O)C(CCCNC(=N)N)NC(=O)COc1cc2oc3cc(OCC(=O)NC(CCCNC(=N)N)C(=O)NC(CCCNC(=N)N)C(=O)OC)c(OC)c(CC=C(C)C)c3c(=O)c2c(O)c1CC=C(C)C (configuration not stated) | 99.2 | Non-toxic | 277 | 92 | 2 (≈ 1.7 µM) | 2 (≈ 1.7 µM) | 1.56 (≈ 1.32 µM) | 12.5 | 1 (≈ 0.848 µM) | Non-toxic | 3.12 (≈ 2.65 µM) | 2 (≈ 1.7 µM) | 2 (≈ 1.7 µM) | 3 (≈ 2.54 µM) | Active | 92 | < 15 | 2 (≈ 1.7 µM) | 12.5 | 2 (≈ 1.7 µM) | Activity [40]: < 15%; Activity [41]: 67.9%; Activity [23]: Non-toxic; MIC [24]: 2 µg/mL (≈ 1.7 µM); MIC [25]: 2 µg/mL (≈ 1.7 µM); MIC [26]: 2 µg/mL (≈ 1.7 µM); inhibition (INH) [27]: 99.9%; Activity [42]: 24.6%; Retention_time [29]: 6.49 min; Activity [30]: Non-toxic; Selectivity Index [31]: 92; MIC [32]: 2 µg/mL (≈ 1.7 µM); MIC [33]: 3 µg/mL (≈ 2.54 µM); MIC [34]: 0.5 µg/mL (≈ 0.424 µM); MIC [35]: 2 µg/mL (≈ 1.7 µM); MIC [37]: 2 µg/mL (≈ 1.7 µM); MIC [38]: 2 µg/mL (≈ 1.7 µM); Selectivity Index [39]: 92
